This note sets out measurements from ChEMBL document CHEMBL1926559, “Metabolic and electrochemical mechanisms of dimeric naphthoquinones cytotoxicity in breast cancer cells” (Bioorg Med Chem, 2011).

Calls of active or inactive are those of the source. The calls are words filed in the database; no cut-off is given here.

The IC50 is the point on the concentration scale where inhibition reaches its midpoint.

The subject of experiment [1] is MDA-MB-453. Nature of the experiment: Antiproliferative activity against human MDA-MB-453 cells assessed as decrease in ATP level in viable cells at >20 uM after 4 hrs by CellTiter-Glo luminescent assay relative to control. The experiment is classed as functional, cell-based. The method in brief: (§1)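 10,000 cells per well, treated in sextuplet with DMSO or 5, 10, 20 or 50 μM for 4 h. ATP read by CellTiter-Glo luminescence, normalized to average count of viable trypan-blue-excluding cells per condition, expressed relative to DMSO.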
For orientation: ATP-based viability assays read luminescence as a measure of living cells.

Experiment [2] deals with MDA-MB-453. Put plainly: Antiproliferative activity against human MDA-MB-453 cells assessed as decrease in ATP level in viable cells at 10 uM after 4 hrs by CellTiter-Glo luminescent assay relative to control. The experiment is classed as functional. The method in brief:
as §1

Experiment [3] relates to MCF7. Put plainly: Cytotoxicity against DCFDA-treated human MCF7 cells assessed as increase in ROS production […] by flow cytometric analysis. In kind it is functional, cell-based. In short, it runs like this:
(§2)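 Cells preloaded with 5μM carboxy-DCFDA for 30 min, then exposed to 20 μM compound or DMSO for 2 h, collected and analysed by flow cytometry (488 nm excitation, 530 nm emission); percentage of fluorescent cells vs DMSO; triplicate samples, two separate experiments.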

Experiment [4] concerns MCF7. Nature of the experiment: Antiproliferative activity against human MCF7 cells assessed as cell survival at 50 uM by trypan blue exclusion assay relative to control. The experiment is classed as functional. The settings on record: read-out: Survival. In short, it runs like this:
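MCF-7 cells kept in DMEM with 10% fetal bovine serum and 1% antibiotics at 37°C, 5% CO2, grown at 1×10⁵ cells/mL. Cells were exposed to DMSO vehicle or DMSO-dissolved compound. Viability was scored by trypan blue exclusion cell counts, done in triplicate and given as mean ± SD. Survival was expressed relative to the DMSO control.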

The subject of experiment [5] is MCF7. Nature of the experiment: Antiproliferative activity against human MCF7 cells after 4 hrs by MTT assay. The experiment is classed as functional, cell-based. The method in brief: (§3)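 Cells in DMEM with 10% FBS and 1% antibiotics, 37°C, 5% CO2; equal numbers plated in three or more replicates, attached overnight, then exposed to 5, 10, 20 or 50 μM (DMSO vehicle) in complete medium for 4 h. Then 0.5 mg/ml MTT for 1 h, medium replaced with PBS, absorbance at 570 nm minus 690 nm background; compared to DMSO.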
On the technique in general: Formazan colour is commonly taken as a measure of viable cells.

Experiment [6] concerns MDA-MB-453. Put plainly: Antiproliferative activity against human MDA-MB-453 cells assessed as decrease in ATP level in viable cells at 20 uM after 4 hrs by CellTiter-Glo luminescent assay relative to control. In kind it is functional. The method in brief:
as §1

The test system of experiment [7] is MCF7. Nature of the experiment: Cytotoxicity against human MCF7 cells assessed as decrease in oxygen consumption at 20 uM by Clark-type oxygen electrode analysis. The experiment is classed as functional, cell-based. In short, it runs like this: (§4)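 After 3 h exposure to 20 μM compound or DMSO, cells trypsinized, PBS-washed, pelleted; 5×10⁶ cells in 0.8 mL PBS with 10% FCS placed in a Clark-type oxygen electrode chamber to measure O2 consumption; duplicate experiments.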

Experiment [8] relates to MCF7. Put plainly: Antiproliferative activity against human MCF7 cells assessed as decrease in ATP level in viable cells after 4 hrs by CellTiter-Glo luminescent assay relative to control. In kind it is functional, cell-based. The method in brief: as §1
The subject of experiment [9] is MDA-MB-453. Nature of the experiment: Antiproliferative activity against human MDA-MB-453 cells after 4 hrs by MTT assay. In kind it is functional, cell-based. The method in brief: as §3
Experiment [10] relates to MDA-MB-453. Nature of the experiment: Growth inhibition of human MDA-MB-453 cells by trypan blue exclusion assay. In kind it is functional, cell-based. In short, it runs like this:
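Viability counted by trypan blue exclusion; cells grown at 1×10⁵ cells/mL, counts done in triplicate, mean ± SD relative to DMSO.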

The subject of experiment [11] is MDA-MB-453. Put plainly: Cytotoxicity against DCFDA-treated human MDA-MB-453 cells assessed as increase in ROS production after 30 mins by flow cytometric analysis. In kind it is functional. The method in brief:
as §2
In general terms: In flow cytometry, cells or beads pass a laser one at a time.

Experiment [12] relates to MDA-MB-453. Nature of the experiment: Cytotoxicity against human MDA-MB-453 cells assessed as decrease in oxygen consumption at 20 uM by Clark-type oxygen electrode analysis. In kind it is functional, cell-based. The method in brief:
as §4

Regarding `CC(C)=CCC[C@]1(C)C=Cc2c(ccc3c2C(=O)C(O)=C(C2=C(Cl)C(=O)c4ccccc4C2=O)C3=O)O1`, the result in the experiment with MDA-MB-453 [1], in the experiment with MDA-MB-453 [2], in the experiment with MCF7 [3], in the experiment on MCF7 [5], with MCF7 [7] and in the experiment with MCF7 [8] was inactive. The viability at 50 µM with MCF7 [4] came to 85%. The results for the Activity in the experiment with MDA-MB-453 [6], in the experiment with MDA-MB-453 [9] and with MDA-MB-453 [11] were 27%, “Dose-dependent effect” and 50%, respectively. Further, in the experiment with MDA-MB-453 [10], half-maximal inhibition (IC50) required 34 µM. For the same compound, the result with MDA-MB-453 [12] was Active.

For `O=C1C(O)=C(C2=C(Cl)C(=O)c3ccccc3C2=O)C(=O)c2ccccc21`, the outcome with MDA-MB-453 [1], in the experiment with MCF7 [3], in the experiment with MCF7 [5], in the experiment with MCF7 [7] and in the experiment on MCF7 [8] was inactive. Moreover, the Activity was 53% with MDA-MB-453 [2], 60% in the experiment on MDA-MB-453 [6], “Dose-dependent effect” with MDA-MB-453 [9] and 50% with MDA-MB-453 [11]. Besides, in the experiment on MCF7 [4], the viability at 50 µM stood at 80%. Moreover, in the experiment with MDA-MB-453 [10], the IC50 was 15 µM. Also, the result with MDA-MB-453 [12] was Active.

On to `COc1ccc2c(c1)C(=O)C(C1=C(Cl)C(=O)c3ccccc3C1=O)=C(O)C2=O`, for which the outcome in the experiment on MDA-MB-453 [1], in the experiment on MCF7 [3], with MCF7 [5], in the experiment with MCF7 [7] and in the experiment on MCF7 [8] was inactive. Besides, the Activity with MDA-MB-453 [2] was 37%; in the experiment on MDA-MB-453 [6], 60%; in the experiment on MDA-MB-453 [9] it was “Dose-dependent effect”; with MDA-MB-453 [11], 50%. Besides, the viability at 50 µM in the experiment with MCF7 [4] was 83%. Further, in the experiment with MDA-MB-453 [10], the IC50 came out at 17 µM. Further, in the experiment on MDA-MB-453 [12], the outcome was Active.
